Holding throughout (format): functional, Rattus norvegicus, Hippocampus
Test [1] is described as follows: Inability to reverse inhibitory effect of D-threo-1-phenyl-2-decanoylamino-3-morpholino-1-propanol(PDMP) on accelerated axonal growth of hippocampal neurons, number of axonal branch points/ cell at 51 hour (P value). The essentials: (§1)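 Rat (E18 Wistar) hippocampal neurons cultured at low density over glia in serum-free N2 MEM. Treated at 48 h with bFGF 1 ng/mL, PDMP 50 μM final (Hepes stock) and with or without analogue 5 μM from ethanol (≤1% final). Axonal branch points/cell counted by phase contrast after glutaraldehyde fixation at 51 h and normalized to 48 h. Mean ± SEM of three cultures, 50 cells × two cover slips; p values vs bFGF or bFGF+PDMP.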

Test [2] can be described thus: Evaluation for reversing the inhibitory effects of Fumonisin B1(FB1) on accelerated axonal growth of hippocampal neurons. Summed up:
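E18 Wistar rat hippocampal neurons, trypsin-dissociated and plated at low density on poly-L-lysine cover slips over a glial monolayer in serum-free N2 MEM. At 48 h: bFGF 1 ng/mL plus FB1 10 μM (Hepes stock) with or without analogue 5 μM (ethanol, ≤1% final). At 51 h, fixed in glutaraldehyde and axonal branch points/cell counted by phase contrast. Values normalized to 48 h; mean ± SEM of three cultures, 50 cells per cover slip, two cover slips per treatment; p values reported.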

The nature of test [3]: Inability to reverse inhibitory effect of D-threo-1-phenyl-2-decanoylamino-3-morpholino-1-propanol(PDMP) on accelerated axonal growth of hippocampal neurons (P value). The essentials:
as §1

SMILES strings stand for the structures. “And” between values parts separate entries of the source, which are not always exact repeats. Identical values can stand only once. Some results are limits rather than exact numbers.

On to `CCCCCCC/C=C/[C@@H](F)[C@H](CO)NC(=O)CCCCC`, for which the values for the No. of axonal points in test [1] and in test [2] were 1.12 and 1.39, respectively.
As for `CCCCCCC/C=C/[C@H](F)[C@H](CO)NC(=O)CCCCC`, the No. of axonal points amounted to 1.16 in test [1] and 1.29 in test [2].
Turning to `CCCCCC(=O)N[C@@H](CO)[C@H](O)/C=C/c1ccc(C)cc1`, in test [2], the No. of axonal points turned out to be 1.46.
Turning to `CCCCCc1ccc(/C=C/[C@@H](O)[C@H](CO)NC(C)=O)cc1`, the No. of axonal points in test [2] was 1.67.
On the same count and under the same terms, next, `CCCCCC(=O)N[C@@H](CO)[C@H](O)/C=C/c1ccc(F)cc1`: 1.5.
In the case of `CCCCCCCCCCCCC/C=C/[C@@H](O)[C@H](CO)NC(=O)CCCCCNc1ccc([N+](=O)[O-])c2nonc12`, the No. of axonal points was 0.86 and 1.08 in test [1]; <1.66 and 1.46 in test [2].
For `CCCCCCCCCCCCC/C=C/[C@H](O)[C@H](CO)NC(=O)CCCCCNc1ccc([N+](=O)[O-])c2nonc12`, the No. of axonal points was 0.94 in test [3]; 1.06 in test [1]; <1.01 and <1.06 in test [2].
Consider `CCCCCC(=O)N[C@@H](CO)[C@H](O)/C=C/c1ccc(OC)cc1`, for which the No. of axonal points in test [2] is 1.35.
As for `CCCCCC(=O)N[C@@H](CO)[C@H](O)/C=C/c1cccs1`, the results for the No. of axonal points in test [1] and in test [2] were 1.04 and 1.38, respectively.
Regarding `CCCCCc1ccc(/C=C/[C@@H](O)[C@H](CO)NC(=O)CCC)cc1`, the No. of axonal points in test [2] is 1.83.
Same read-out and setting: next, `CCCCCC(=O)N[C@@H](CO)[C@H](O)/C=C/c1ccc(CCCCC)cc1`: 1.54.
The same measure, in the same setting: next, `CCCCCCC/C=C/[C@@H](O)[C@H](CO)NC(=O)CCCCC`: 1.43; `CCCCCCC/C=C/[C@H](O)[C@H](CO)NC(=O)CCCCC`: 1.11.
Consider `CCCCCC(=O)N[C@@H](CO)[C@H](O)/C=C/c1ccccc1`, for which the No. of axonal points in test [1] was 0.92; in test [2], 2.09.

Values taken from ChEMBL document CHEMBL1133505, “Synthesis and biological evaluation of ceramide analogues with substituted aromatic rings or an allylic fluoride in the sphingoid moiety” (2000).
